Experimental data from ChEMBL document CHEMBL4689842, “EUbOPEN Chemogenomics Library wave 1” (2021).

Test system: HEK-293T
Experiment: Multiplex assay against HEK293T;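 for Population Tubulin-Different-Phenotype (%): share of the cells with healthy nuclei that show this phenotype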
Format: toxicity, cell-based
Settings: human
In short: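 Live cells were stained at seeding with Hoechst33342, BioTracker Green Microtubule Cytoskeleton Dye, MitoTracker Red and Annexin V Alexa Fluor 680, then imaged on a CQ1 microscope at 37°C and 5% CO2 after compound addition. CellPathfinder machine-learning gating split cells into Hoechst high-intensity objects or normal cells. Normal cells were split into healthy, pyknosed or fragmented nuclei, and pyknosed cells into mitotic or apoptotic. Tubulin, mitochondrial-mass and membrane-permeability phenotypes are per cents of healthy-nucleus cells.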

[1] = 12 h, 1 µM, compound concentration 1 uM, replicate 1
[2] = 12 h, 1 µM, compound concentration 1 uM, replicate 2
[3] = 12 h, 10 µM, compound concentration 10 uM, replicate 1
[4] = 12 h, 10 µM, compound concentration 10 uM, replicate 2
[5] = 24 h, 1 µM, compound concentration 1 uM, replicate 1
[6] = 24 h, 1 µM, compound concentration 1 uM, replicate 2
[7] = 24 h, 10 µM, compound concentration 10 uM, replicate 1
[8] = 24 h, 10 µM, compound concentration 10 uM, replicate 2
[9] = 48 h, 1 µM, compound concentration 1 uM, replicate 1
[10] = 48 h, 1 µM, compound concentration 1 uM, replicate 2
[11] = 48 h, 10 µM, compound concentration 10 uM, replicate 1
[12] = 48 h, 10 µM, compound concentration 10 uM, replicate 2

## OC1(c2ccc(Cl)cc2)CCN(Cc2c[nH]c3ccccc23)CC1
[1]
  Population Apoptotic (%): 51%
  Population Fragmented Nuclei (%): 20%
  Population Healthy Nuclei (%): 14%
  Population Hoechst High Intensity Objects (%): 15%
  Population Membrane Permeable-Phenotype (%): 4%
  Population Mitochondria Different-Phenotype (%): 63%
  Population Mitotic Cells (%): 48%
  Population Normal (%): 84%
  Population Pyknosed Nuclei (%): 65%
  Population Tubulin-Different-Phenotype (%): 45%
  Total Cell Count: 177
[2]
  Population Apoptotic (%): 18%
  Population Fragmented Nuclei (%): 6%
  Population Healthy Nuclei (%): 29%
  Population Hoechst High Intensity Objects (%): 6%
  Population Membrane Permeable-Phenotype (%): 7%
  Population Mitochondria Different-Phenotype (%): 34%
  Population Mitotic Cells (%): 81%
  Population Normal (%): 93%
  Population Pyknosed Nuclei (%): 63%
  Population Tubulin-Different-Phenotype (%): 42%
  Total Cell Count: 136
[3]
  Population Apoptotic (%): 70%
  Population Fragmented Nuclei (%): 11%
  Population Healthy Nuclei (%): 11%
  Population Hoechst High Intensity Objects (%): 15%
  Population Membrane Permeable-Phenotype (%): 7%
  Population Mitochondria Different-Phenotype (%): 100%
  Population Mitotic Cells (%): 29%
  Population Normal (%): 84%
  Population Pyknosed Nuclei (%): 77%
  Population Tubulin-Different-Phenotype (%): 92%
  Total Cell Count: 275
[4]
  Population Apoptotic (%): 63%
  Population Fragmented Nuclei (%): 5%
  Population Healthy Nuclei (%): 14%
  Population Hoechst High Intensity Objects (%): 9%
  Population Membrane Permeable-Phenotype (%): 17%
  Population Mitochondria Different-Phenotype (%): 89%
  Population Mitotic Cells (%): 36%
  Population Normal (%): 90%
  Population Pyknosed Nuclei (%): 80%
  Population Tubulin-Different-Phenotype (%): 86%
  Total Cell Count: 223
[5]
  Population Apoptotic (%): 50%
  Population Fragmented Nuclei (%): 22%
  Population Healthy Nuclei (%): 30%
  Population Hoechst High Intensity Objects (%): 16%
  Population Membrane Permeable-Phenotype (%): 3%
  Population Mitochondria Different-Phenotype (%): 70%
  Population Mitotic Cells (%): 49%
  Population Normal (%): 83%
  Population Pyknosed Nuclei (%): 46%
  Population Tubulin-Different-Phenotype (%): 42%
  Total Cell Count: 210
[6]
  Population Apoptotic (%): 27%
  Population Fragmented Nuclei (%): 6%
  Population Healthy Nuclei (%): 52%
  Population Hoechst High Intensity Objects (%): 5%
  Population Membrane Permeable-Phenotype (%): 8%
  Population Mitochondria Different-Phenotype (%): 30%
  Population Mitotic Cells (%): 72%
  Population Normal (%): 94%
  Population Pyknosed Nuclei (%): 40%
  Population Tubulin-Different-Phenotype (%): 50%
  Total Cell Count: 171
[7]
  Population Apoptotic (%): 76%
  Population Fragmented Nuclei (%): 14%
  Population Healthy Nuclei (%): 3%
  Population Hoechst High Intensity Objects (%): 16%
  Population Membrane Permeable-Phenotype (%): 0%
  Population Mitochondria Different-Phenotype (%): 100%
  Population Mitotic Cells (%): 23%
  Population Normal (%): 83%
  Population Pyknosed Nuclei (%): 81%
  Population Tubulin-Different-Phenotype (%): 100%
  Total Cell Count: 282
[8]
  Population Apoptotic (%): 89%
  Population Fragmented Nuclei (%): 5%
  Population Healthy Nuclei (%): 8%
  Population Hoechst High Intensity Objects (%): 8%
  Population Membrane Permeable-Phenotype (%): 15%
  Population Mitochondria Different-Phenotype (%): 73%
  Population Mitotic Cells (%): 10%
  Population Normal (%): 91%
  Population Pyknosed Nuclei (%): 85%
  Population Tubulin-Different-Phenotype (%): 84%
  Total Cell Count: 238
[9]
  Population Apoptotic (%): 58%
  Population Fragmented Nuclei (%): 19%
  Population Healthy Nuclei (%): 53%
  Population Hoechst High Intensity Objects (%): 13%
  Population Mitochondria Different-Phenotype (%): 41%
  Population Mitotic Cells (%): 41%
  Population Normal (%): 86%
  Population Pyknosed Nuclei (%): 26%
  Population Tubulin-Different-Phenotype (%): 31%
  Total Cell Count: 247
[10]
  Population Apoptotic (%): 7%
  Population Fragmented Nuclei (%): 7%
  Population Healthy Nuclei (%): 70%
  Population Hoechst High Intensity Objects (%): 2%
  Population Membrane Permeable-Phenotype (%): 6%
  Population Mitochondria Different-Phenotype (%): 15%
  Population Mitotic Cells (%): 92%
  Population Normal (%): 97%
  Population Pyknosed Nuclei (%): 22%
  Population Tubulin-Different-Phenotype (%): 39%
  Total Cell Count: 264
[11]
  Population Apoptotic (%): 71%
  Population Fragmented Nuclei (%): 22%
  Population Healthy Nuclei (%): 0%
  Population Hoechst High Intensity Objects (%): 18%
  Population Membrane Permeable-Phenotype (%): 0%
  Population Mitochondria Different-Phenotype (%): 100%
  Population Mitotic Cells (%): 28%
  Population Normal (%): 81%
  Population Pyknosed Nuclei (%): 77%
  Population Tubulin-Different-Phenotype (%): 100%
  Total Cell Count: 295
[12]
  Population Apoptotic (%): 89%
  Population Fragmented Nuclei (%): 19%
  Population Healthy Nuclei (%): 19%
  Population Hoechst High Intensity Objects (%): 4%
  Population Membrane Permeable-Phenotype (%): 4%
  Population Mitochondria Different-Phenotype (%): 71%
  Population Mitotic Cells (%): 10%
  Population Normal (%): 95%
  Population Pyknosed Nuclei (%): 60%
  Population Tubulin-Different-Phenotype (%): 95%
  Total Cell Count: 224
